Data published in ChEMBL document CHEMBL4145632, “Selective Irreversible Inhibitors of the Wnt-Deacylating Enzyme NOTUM Developed by Activity-Based Protein Profiling” (ACS Med Chem Lett, 2018).
Active and inactive are the calls of the source. The rule behind the calls is not given here.

Legend:
Type in all cases: cell-based
[1] = biological target: T1, Palmitoleoyl-protein carboxylesterase NOTUM (Homo sapiens, UniProt Q6P988); assay: Inhibition of rhodamine-tagged FP probe binding to NOTUM in human SW620 cells conditioned media pretreated for 30 mins followed by rhodamine-tagged FP probe addition and measured after 30 mins by SDS-PAGE fluorescence analysis
T1 sequence (Q6P988 whole entry): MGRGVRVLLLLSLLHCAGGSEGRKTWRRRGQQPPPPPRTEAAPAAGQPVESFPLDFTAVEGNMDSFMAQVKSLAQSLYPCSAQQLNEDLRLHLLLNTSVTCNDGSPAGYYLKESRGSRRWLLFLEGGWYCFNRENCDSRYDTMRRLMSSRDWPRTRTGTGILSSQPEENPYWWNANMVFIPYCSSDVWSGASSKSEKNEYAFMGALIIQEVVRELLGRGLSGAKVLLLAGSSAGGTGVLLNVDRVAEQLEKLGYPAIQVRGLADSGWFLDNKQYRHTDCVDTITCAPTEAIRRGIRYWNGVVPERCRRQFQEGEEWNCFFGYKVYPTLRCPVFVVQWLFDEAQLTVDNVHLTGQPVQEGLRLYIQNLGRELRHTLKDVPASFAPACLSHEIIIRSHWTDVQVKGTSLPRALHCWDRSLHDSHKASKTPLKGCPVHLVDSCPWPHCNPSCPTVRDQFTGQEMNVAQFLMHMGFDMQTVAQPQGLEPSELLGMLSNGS

[2] = biological target: T1, Palmitoleoyl-protein carboxylesterase NOTUM; assay: Inhibition of rhodamine-tagged FP probe binding to NOTUM in human SW620 cells conditioned media at 0.1 to 3 uM pretreated for 30 mins followed by rhodamine-tagged FP probe addition and measured after 30 mins by SDS-PAGE fluorescence analysis; conditions: 0.5 h
[3] = biological target: T2, Monoacylglycerol lipase ABHD6 (Homo sapiens) (UniProt Q9BV23); assay: Inhibition of rhodamine-tagged FP probe binding to ABHD6 in human SW620 cells at 0.1 to 10 uM pretreated for 2 hrs followed by rhodamine-tagged FP probe addition and measured after 30 mins by SDS-PAGE fluorescence analysis
T2 sequence (whole entry): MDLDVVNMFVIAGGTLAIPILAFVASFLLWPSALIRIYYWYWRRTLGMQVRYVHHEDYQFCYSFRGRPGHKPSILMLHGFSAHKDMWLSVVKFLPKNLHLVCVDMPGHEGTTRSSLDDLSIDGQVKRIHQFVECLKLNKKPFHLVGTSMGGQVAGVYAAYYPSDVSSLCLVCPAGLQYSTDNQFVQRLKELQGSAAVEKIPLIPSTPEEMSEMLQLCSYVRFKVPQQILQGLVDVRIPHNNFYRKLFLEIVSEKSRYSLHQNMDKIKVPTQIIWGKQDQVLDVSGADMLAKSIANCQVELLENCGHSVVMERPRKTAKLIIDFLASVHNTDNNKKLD
In short: (§1)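 SW620 cells were treated in situ with compound at the stated concentrations for 2 h at 37 °C. Soluble and membrane proteomes were then labeled with the PPT1-directed probe ABC45 or FP-Rh. Competition was read by SDS-PAGE and in-gel fluorescence scanning.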

[4] = biological target: T3, Palmitoyl-protein thioesterase 1 (Homo sapiens) (UniProt P50897); assay: Inhibition of ABC45 probe binding to PPT1 in human SW620 cells at 0.1 to 10 uM pretreated for 2 hrs followed by ABC45 probe addition and measured after 30 mins by rhodamine-azide reporter tagged based SDS-PAGE fluorescence analysis; in short: as §1
T3 sequence (whole entry): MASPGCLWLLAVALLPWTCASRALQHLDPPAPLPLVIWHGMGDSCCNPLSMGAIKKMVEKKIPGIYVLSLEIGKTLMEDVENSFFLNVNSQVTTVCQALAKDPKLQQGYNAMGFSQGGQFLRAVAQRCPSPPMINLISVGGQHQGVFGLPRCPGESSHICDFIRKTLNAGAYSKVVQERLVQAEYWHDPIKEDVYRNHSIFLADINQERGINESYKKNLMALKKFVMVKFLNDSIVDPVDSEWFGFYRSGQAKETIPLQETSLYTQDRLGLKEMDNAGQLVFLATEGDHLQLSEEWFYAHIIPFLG

[5] = biological target: T1, Palmitoleoyl-protein carboxylesterase NOTUM; assay: Inhibition of rhodamine-tagged FP probe binding to NOTUM in human SW620 cells conditioned medium at 0.01 to 1 uM pretreated for 30 mins followed by rhodamine-tagged FP probe addition and measured after 30 mins by SDS-PAGE fluorescence analysis; conditions: 0.5 h
[6] = biological target: T1, Palmitoleoyl-protein carboxylesterase NOTUM; assay: Inhibition of NOTUM in human SW620 cells conditioned medium at 0.01 to 1 uM measured after 30 mins by rhodamine-azide reporter tagged based SDS-PAGE fluorescence analysis; conditions: 0.5 h
In short: (§2)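 Alkyne probe analogue was added to SW620 conditioned medium or cellular lysate for 30 min at 37 °C. Samples were clicked to a rhodamine-azide tag by copper-mediated azide–alkyne cycloaddition, then read by SDS-PAGE and in-gel fluorescence.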

[7] = biological target: T2, Monoacylglycerol lipase ABHD6 (Homo sapiens); assay: Inhibition of rhodamine-tagged FP probe binding to ABHD6 in human SW620 cells at 0.1 uM pretreated for 30 mins followed by rhodamine-tagged FP probe addition and measured after 30 mins by SDS-PAGE fluorescence analysis
[8] = biological target: T2, Monoacylglycerol lipase ABHD6 (Homo sapiens); assay: Inhibition of ABHD6 in human SW620 cells at 0.1 uM after 30 mins by rhodamine-azide reporter tagged based SDS-PAGE fluorescence analysis; in short: as §2
[9] = biological target: T1, Palmitoleoyl-protein carboxylesterase NOTUM; assay: Inhibition of NOTUM in human SW620 cells conditioned medium assessed as preservation of Wnt3A activity pretreated for 1 hr followed by Wnt3A producing L-cell addition for 2 hrs and subsequent […]-STF cell addition and measured after 24 hrs by luciferase reporter gene assay
[10] = biological target: T1, Palmitoleoyl-protein carboxylesterase NOTUM; assay: Inhibition of NOTUM in human SW620 cells conditioned medium at 10 uM after 1 hr by FP-biotin probe based LC-MS analysis relative to control
In short: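 SW620 conditioned medium was treated with compound (0.5 or 10 μM) or DMSO for 1 h at 37 °C. Peptides were labeled with light (compound) or heavy (DMSO) formaldehyde, combined and analyzed by MS. Values are light/heavy median peptide ratios from two independent experiments, ±SEM.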

[11] = biological target: T2, Monoacylglycerol lipase ABHD6 (Homo sapiens); assay: Inhibition of ABHD6 in human SW620 cells at 10 uM after 2 hrs by FP-biotin probe based LC-MS analysis
[12] = biological target: T1, Palmitoleoyl-protein carboxylesterase NOTUM; assay: Inhibition of rhodamine-tagged FP probe binding to recombinant human C-terminal FLAG-tagged NOTUM expressed in HEK293T cells pretreated for 30 mins followed by rhodamine-tagged FP probe addition and measured after 30 mins by SDS-PAGE fluorescence analysis

Row | SMILES | IC50 [1] | inhibition (INH) [2] | inhibition [4] | further results
1 | COc1ccc(N2CCN(C(=O)ON3C(=O)C4CN(Cc5ccc(Cl)cc5)CCN4C3=O)CC2)cc1 (centres undefined) | 290 nM | Active | Active | inhibition [3]: Active
2 | COc1ccc(N2CCN(C(=O)ON3C(=O)C4CN(Cc5ccccc5Cl)CCN4C3=O)CC2)cc1 (centres undefined) | 200 nM | Active | – | –
3 | C#CCN1CCN(C(=O)ON2C(=O)C3CN(Cc4ccc(Cl)cc4)CCN3C2=O)c2ccccc21 (centres undefined) | – | – | – | inhibition (INH) [5]: Active; inhibition (INH) [6]: Active; inhibition [7]: inactive; inhibition [8]: inactive
4 | COc1ccc(N2CCN(C(=O)ON3C(=O)C4CN(Cc5cccc(Cl)c5)CCN4C3=O)CC2)cc1 (centres undefined) | > 10000 nM | Not Active | – | –
5 | O=C(c1ccc(Cl)cc1)N1CCN2C(=O)N(OC(=O)N3CCOc4ccccc43)C(=O)C2C1 (centres undefined) | > 10000 nM | – | – | IC50 [9]: > 5000 nM; inhibition (INH) [10]: Not Active; inhibition [11]: Active
6 | O=C1C2CN(Cc3ccc(Oc4ccccc4)nc3)CCN2C(=O)N1OC(=O)N1CCOc2ccccc21 (centres undefined) | – | – | inactive | IC50 [12]: 1510 nM
7 | O=C1C2CN(Cc3ccc(Cl)cc3)CCN2C(=O)N1OC(=O)N1CCOc2ccccc21 (centres undefined) | – | – | inactive | –
